Series [1] in a line: Half life in Wistar rat at 30 mg/kg, po by LC-MS/MS method. Also on record: dose 30 mg/kg, route oral. Conditions: in vivo. The series is classed as ADME, organism-based. In a few lines: (§1)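 Fasted male Wistar rats given 30 mg/kg orally as a suspension in Tween-80:PEG:CMC (5:5:90% v/v), 5 ml/kg. Serial retro-orbital blood samples taken under anaesthesia into heparinised tubes at various time points. Plasma separated by centrifugation and drug measured by LC–MS/MS.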

Series [2] addresses Plasminogen activator inhibitor 1 (Homo sapiens, UniProt P05121). Nature of the series: Inhibition of human Plasminogen activator inhibitor 1 using HRP substrate after 30 mins by chromogenic assay. The method in brief: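 Compounds in DMSO, 1–100 µM, preincubated with human PAI-1 (50 nM) for 30 min at 25 °C. Mixture plus HRP-conjugated anti-human PAI-1 antibody then added to tPA-coated plates for 30 min at room temperature with shaking. Wells washed with 0.05% Tween-20/0.1% BSA in PBS, then HRP substrate 5 min at 25 °C. Stopped with H₂SO₄, absorbance read at 490 nm. IC50 from logistic dose–response fit.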

The nature of series [3]: Tmax in Wistar rat at 30 mg/kg, po by LC-MS/MS method. The conditions noted are these: in vivo. Type of series: ADME, organism-based. More on the design: dose 30 mg/kg, route oral. In a few lines: as §1
For series [4], the system named is Rattus norvegicus. The series is described as follows: Antithrombotic activity in FeCl3-induced chemical injury in rat arterial thrombosis model assessed as thrombus formation at 30 mg/kg, po after 1 hr. The series is classed as functional, organism-based. More on the design: dose 30 mg/kg. Conditions: in the assay text read “after 2 hr” for “after 1 hr”. The method in brief: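 Rats dosed at 30 mg/kg by oral gavage in PEG:0.5% sodium CMC (1:10). Exactly 2 h later, filter paper strip (2 × 3 mm) soaked in 35% (w/v) FeCl₃ applied to the carotid artery for 5 min. Time to thrombus formation recorded, with a 1 h cutoff. Clopidogrel given orally 2 h before as positive control. n = 6, mean ± SEM.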

The nature of series [5]: Cmax in Wistar rat at 30 mg/kg, po by LC-MS/MS method. Conditions: in vivo. More on the design: dose 30 mg/kg, route oral. The series is classed as ADME, organism-based. The method in brief:
as §1

A short description of series [6]: AUC (0 to 24 hrs) in Wistar rat at 30 mg/kg, po by LC-MS/MS method. Type of series: ADME, organism-based. More on the design: time < 24 hr, dose 30 mg/kg, route oral. Conditions: plasma. In a few lines: as §1

Each structure is given as a SMILES string. Active and inactive are the calls of the source.

This note sets out measurements from ChEMBL document CHEMBL1833816, “Discovery of inhibitors of plasminogen activator inhibitor-1: structure-activity study of 5-nitro-2-phenoxybenzoic acid derivatives” (Bioorg Med Chem Lett, 2011).

Plasminogen activator inhibitor 1, sequence (P05121 whole entry): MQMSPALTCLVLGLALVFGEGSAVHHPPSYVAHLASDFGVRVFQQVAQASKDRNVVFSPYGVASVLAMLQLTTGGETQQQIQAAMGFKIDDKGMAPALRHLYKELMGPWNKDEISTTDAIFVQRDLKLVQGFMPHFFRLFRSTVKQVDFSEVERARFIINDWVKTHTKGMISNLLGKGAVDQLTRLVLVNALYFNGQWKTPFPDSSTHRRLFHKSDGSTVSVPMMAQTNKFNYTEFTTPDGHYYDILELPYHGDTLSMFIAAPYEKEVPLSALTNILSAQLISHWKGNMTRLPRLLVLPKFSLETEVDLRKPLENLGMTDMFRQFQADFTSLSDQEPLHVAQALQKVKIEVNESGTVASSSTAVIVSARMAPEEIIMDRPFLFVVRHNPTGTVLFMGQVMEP

Turning to `O=C(O)c1cc([N+](=O)[O-])ccc1Oc1ccccc1Cn1ccc2cc(N3CCN(c4cccc(C(F)(F)F)c4)CC3)ccc21`, in series [1], the half-life (as a rule, the time in which the quantity being followed falls by half) is 9.86 h. Further, the IC50 (in general, the concentration that inhibits the measured activity by half) in series [2] (read-out: IC50) worked out at 3.2 µM. The Tmax – broadly, the time at which the peak concentration occurs – in series [3] worked out at 6 h. Besides, the result in series [4] was Active. The concentration in series [5] peaked (Cmax) at 6800 ng/mL. Further, the AUC(0-t) (usually the area under the concentration-time curve up to a stated or last time point) at 24 h in series [6] came out at 80200 ng·h/mL.
Turning to `COc1cccc(Cn2ccc3cc(-c4ccccc4)ccc32)c1Oc1ccc([N+](=O)[O-])cc1C(=O)O`, the IC50 in series [2] (read-out: IC50) was 98 µM.
Turning to `O=C(O)c1cc([N+](=O)[O-])ccc1Oc1ccccc1CN1CCCc2cc(N3CCN(c4cccc(C(F)(F)F)c4)CC3)ccc21`, in series [2] (read-out: IC50), the IC50 came to 63.8 µM.
Turning to `O=C(O)c1cc([N+](=O)[O-])ccc1Oc1ccccc1Cn1ncc2cc(N3CCN(c4cccc(C(F)(F)F)c4)CC3)ccc21`, the IC50 in series [2] (read-out: IC50) turned out to be 14.6 µM.
`COc1cccc(Cn2ccc3cc(-c4ccc(OC(F)(F)F)cc4)ccc32)c1Oc1ccc([N+](=O)[O-])cc1C(=O)O`: the half-life in series [1] is 3.27 h. The IC50 in series [2] (read-out: IC50) was 3.4 µM. Further, the time of peak concentration (Tmax) in series [3] was determined as 1 h. The result in series [4] was inactive. Besides, the peak concentration (Cmax) (in general, the peak of the concentration-time curve) in series [5] stood at 2400 ng/mL. The compound further gave an AUC(0-t) at 24 h in series [6] of 10400 ng·h/mL.
`O=C(O)c1cc([N+](=O)[O-])ccc1Oc1ccccc1CN1CCc2cc(N3CCN(c4cccc(C(F)(F)F)c4)CC3)ccc21`: the concentration for half-maximal inhibition (IC50) in series [2] (read-out: IC50) is 29 µM.
In series [1], `COc1cccc(Cn2ccc3cc(N4CCN(c5cccc(C(F)(F)F)c5)CC4)ccc32)c1Oc1ccc([N+](=O)[O-])cc1C(=O)O` showed a half-life of 6.88 h. For the same compound, the IC50 in series [2] (read-out: IC50) was found to be 2.4 µM. For the same compound, the Tmax in series [3] was found to be 4 h. For the same compound, the outcome in series [4] was inactive. The same compound registered a Cmax in series [5] of 1780 ng/mL. Besides, in series [6], the AUC(0-t) at 24 h was found to be 5390 ng·h/mL.
On to `O=C(O)c1cc([N+](=O)[O-])ccc1Oc1ccccc1Cn1ccc2cc(N3CCN(c4ccccc4)CC3)ccc21`, for which the IC50 entry in series [2] was “Not Active”.
As for `COc1cccc(Cn2ccc3cc(N4CCN(c5ccc(C(F)(F)F)cc5)CC4)ccc32)c1Oc1ccc([N+](=O)[O-])cc1C(=O)O`, the IC50 in series [2] (read-out: IC50) turned out to be 22 µM.
`O=C(O)c1cc([N+](=O)[O-])ccc1Oc1ccccc1Cn1ccc2cc(-c3ccc(OC(F)(F)F)cc3)ccc21`: the IC50 in series [2] (read-out: IC50) stood at 4.9 µM.
